Results taken from ChEMBL document CHEMBL1122366, “Potential antiatherosclerotic agents. 3. Substituted benzoic and non benzoic acid analogues of cetaben” (1983).

Experiments:
[1] = system: Rattus norvegicus; assay: In vivo triglyceride lowering activity when dosed as 0.01 % of the diet; assay type: functional
Method in brief: (§1)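 Normal rats were dosed in the diet. Serum sterol and triglyceride levels were measured and expressed as the mean percent of control values. Significance versus control was reported at p < 0.05, 0.01 and 0.001.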

[2] = target: T1, Sterol O-acyltransferase 1 (Rattus norvegicus) (UniProt O70536); assay: In vitro inhibition of acyl coenzyme A:cholesterol acyltransferase; parameters: concentration or dose not given beside the values; details: concentration not given here
T1 sequence (whole entry): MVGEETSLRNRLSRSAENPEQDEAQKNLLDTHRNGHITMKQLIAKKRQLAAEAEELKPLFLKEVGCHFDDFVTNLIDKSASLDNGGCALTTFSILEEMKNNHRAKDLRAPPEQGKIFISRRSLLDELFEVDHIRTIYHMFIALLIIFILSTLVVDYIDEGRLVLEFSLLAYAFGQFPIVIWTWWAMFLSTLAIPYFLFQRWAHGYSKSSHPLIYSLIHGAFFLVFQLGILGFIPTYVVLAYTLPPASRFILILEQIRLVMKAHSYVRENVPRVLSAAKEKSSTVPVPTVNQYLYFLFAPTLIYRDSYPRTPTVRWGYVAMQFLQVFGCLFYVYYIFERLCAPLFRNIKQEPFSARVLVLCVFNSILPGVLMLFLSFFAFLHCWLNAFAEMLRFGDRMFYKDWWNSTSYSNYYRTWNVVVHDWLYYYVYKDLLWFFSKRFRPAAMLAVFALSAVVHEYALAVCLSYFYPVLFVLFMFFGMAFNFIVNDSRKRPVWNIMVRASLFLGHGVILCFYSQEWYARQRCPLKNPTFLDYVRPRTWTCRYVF
Method in brief: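 Enzyme fatty acyl-CoA:cholesterol acyltransferase (ACAT), assayed in vitro at a single drug concentration of 5.2 μg/mL. The value is the mean percent inhibition of enzyme activity.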

[3] = system: Rattus norvegicus; assay: In vivo sterol lowering activity when dosed as 0.01 % of the diet; assay type: functional; method in brief: as §1
[4] = system: Rattus norvegicus; assay: In vivo sterol lowering activity at dose of 0.10 % of the diet; assay type: functional; method in brief: as §1
[5] = system: Rattus norvegicus; assay: In vivo triglyceride lowering activity dosed at 0.10 % of the diet.; assay type: functional; method in brief: as §1
[6] = system: Rattus norvegicus; assay: In vivo sterol lowering activity when dosed as 0.03 % of the diet; assay type: functional; method in brief: as §1
[7] = system: Rattus norvegicus; assay: In vivo triglyceride lowering activity when dosed at 0.03 % of the diet; assay type: functional; method in brief: as §1

Compound | serum triglyceride level, percent of control [1] [%] | inhibition [2] [%] | serum sterol level, % of control [3] [%] | serum sterol level, percent of control [4] [%] | serum triglyceride, percent of control [5] [%] | serum sterol level, percent of control [6] [%] | serum triglyceride level, percent of control [7] [%] | Diet [7] [%]
CCCCCCCCCCCCCCCCNc1ccc(C(=O)C(C#N)C(=O)OCC)cc1 (stereo not given) | 83 | < 40 | 115 | 100 | 105 | 100 | 90 | –
CCCCCCCCCCCCCCCCNc1ccc(C(=O)CC(=O)OCC)cc1 | 71 | 2 | 105 | <85 | <30 | <83 | <53 | –
CCCCCCCCCCCCCCCCNc1ccc(C(=O)SCC(O)CO)cc1 (stereo not given) | 106 | 3 | 93 | <82 | <64 | 92 | 83 | –
CCCCCCCCCCCCCCCCNc1ccc(C(SCC)SCC)cc1 | 86 | 0 | 96 | 88 | 77 | 101 | 106 | –
CCCCCCCCCCCCCCCCNc1ccc(C(=O)NCC(=O)O)cc1 | 76 | < 64 | <77 | <77 | <48 | 87 | <70 | –
CCCCCCCCCCCCCCCCNC1CCC(C(=O)O)CC1 (stereo not given) | 75 | < 48 | 97 | <75 | 71 | <86 | 79 | –
CCCCCCCCCCCCCCCCNc1ccc(C(=O)O)cn1 | 121 | < 45 | 102 | 90 | 94 | <84 | 88 | –
CCCCCCCCCCCCCCCCNc1ncc(C(=O)O)cn1 | 89 | < 21 | 108 | 114 | 93 | 108 | 94 | –
CCCCCCCCCCCCCCCCNc1ccc(C(=O)[O-])c(C(=O)[O-])c1.[Na+].[Na+] | 110 | 63 | 100 | 101 | <67 | 105 | 85 | –
CCCCCCCCCCCCCCCCNc1ccc(C(=O)O)c(F)c1 | 77 | 57 | 93 | <75 | <40 | <77 | 79 | –
CCCCCCCCCCCCCCCCNc1ccc(C(=O)OC2COC(c3ccccc3)OC2)cc1 (stereo not given) | 103 | 0 | 95 | 99 | 78 | 91 | – | 68
CCCCCCCCCCCCCCCCNc1ccc(C(=O)OC2CCCCO2)cc1 (stereo not given) | 108 | 0 | 91 | <74 | <54 | <76 | – | 98
CCCCCCCCCCCCCCCCNc1ccc(C(=O)OCCCO)cc1 | <67 | 14 | 94 | <68 | <46 | <82 | <74 | –
CCCCCCCCCCCCCCCCNc1ccc(C(=O)CC(=O)O)cc1 | 80 | < 28 | 105 | 104 | 100 | 100 | 90 | –
CCCCCCCCCCCCCCCCNc1ccc(C(=O)Oc2ccccc2)cc1 | 105 | 0 | 89 | <84 | <76 | 85 | 76 | –
CCCCCCCCCCCCCCCCNc1ccc(C(=O)OCC(C)(C)CO)cc1 | 103 | 13 | 97 | 101 | 101 | 93 | 92 | –
CCCCCCCCCCCCCCCCNc1ccc(O)cc1 | 118 | 0 | 104 | 92 | 104 | 99 | 124 | –
CCCCCCCCCCCCCCCCNc1cc(C(=O)[O-])c(C(=O)[O-])c(C(=O)[O-])c1.[Na+].[Na+].[Na+] | 82 | < 24 | 100 | 97 | 93 | 100 | <68 | –
CCCCCCCCCCCCCCCCNc1ccc(C2=NCCO2)cc1 | 103 | 0 | 100 | 86 | 76 | 100 | 94 | –
CCCCCCCCCCCCCCCCNc1ccc(C(=O)CC(=O)C(=O)OC)cc1 | 101 | < 43 | 92 | 85 | 81 | 96 | 77 | –
